# Assay results reported in ChEMBL document CHEMBL2384906, “Biological activity, design, synthesis and structure activity relationship of some novel derivatives of curcumin containing sulfonamides” (Eur J Med Chem, 2013).
# Calls of active or inactive are those of the source. The rule behind the calls is not given here.
# How the values were obtained:
# Staphylococcus aureus [1] = assay: Antimicrobial activity against Staphylococcus aureus ATCC 11632 assessed as diameter of inhibition zone at 40 uM after 24 hrs by Kirby -Baur disc diffusion method; type: functional; settings: ATCC 11632, 24 h, read-out: DIZ
# In short: (§1)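 Kirby-Bauer disc diffusion was used. Acetone stocks (160 µM) were serially doubled down to 80, 40 and 20 µM. 4 µL of each went onto 5 mm sterile paper discs, which were dried 30 min at 50 °C. Inoculum was 1.5 × 10⁸ CFU/mL diluted to 3 × 10² CFU/mL, and 50 µL was spread on Mueller-Hinton agar. After 24 h at 37 °C the inhibition-zone diameter was measured. Ciprofloxacin served as positive control.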
# QG-56 = assay: Cytotoxicity against human QG56 cells after 24 hrs by MTT assay; type: functional, cell-based
# In short: (§2)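 The MTT assay seeded 5 × 10⁴ cells per well and grew them 24 h in RPMI 1640 with compound at 2.5–200 µM. Medium without cells was the blank and adriamycin the positive control. MTT was added for 4 h at 37 °C, formazan was solubilised, and absorbance was read at 570 nm. IC50 is the concentration that cuts viability 50% against untreated cells.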
# Aspergillus flavus [2] = assay: Antifungal activity against Aspergillus flavus MTCC 1021 assessed as zone of inhibition at 80 uM after 48 hrs by disc diffusion method; type: functional; settings: MTCC 1021, 48 h, read-out: IZ
# In short: (§3)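 Spores from 4-day potato dextrose agar cultures, suspended in sterile water at 1.5 × 10⁵ CFU/mL. 0.2 mL was spread on potato dextrose agar. 5 mm filter-paper discs soaked with test compound were laid on the lawn. Incubation was 48 h at 28 °C, then the inhibition zone was measured in mm. Fluconazole was the positive control and acetone the negative control.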
# Salmonella typhi [3] = assay: Antimicrobial activity against Salmonella typhi ATCC 23564 after 24 hrs by broth micro serial dilution method; type: functional, Salmonella enterica subsp. enterica serovar Typhi; settings: Salmonella enterica, ATCC 23564, 24 h
# Pseudomonas aeruginosa [4] = assay: Antimicrobial activity against Pseudomonas aeruginosa ATCC 15499 assessed as diameter of inhibition zone at 40 uM after 24 hrs by Kirby -Baur disc diffusion method; type: functional; settings: ATCC 15499, 24 h, read-out: DIZ; in short: as §1
# Bacillus cereus [5] = assay: Antimicrobial activity against Bacillus cereus MTCC 7350 assessed as diameter of inhibition zone at 40 uM after 24 hrs by Kirby -Baur disc diffusion method; type: functional; settings: MTCC 7350, 24 h, read-out: DIZ; in short: as §1
# Pseudomonas aeruginosa [6] = assay: Antimicrobial activity against Pseudomonas aeruginosa ATCC 15499 assessed as diameter of inhibition zone at 20 uM after 24 hrs by Kirby -Baur disc diffusion method; type: functional; settings: ATCC 15499, 24 h, read-out: DIZ; in short: as §1
# Bacillus cereus [7] = assay: Antimicrobial activity against Bacillus cereus MTCC 7350 after 24 hrs by broth micro serial dilution method; type: functional; settings: MTCC 7350, 24 h
# In short: (§4)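 This was broth microdilution in autoclaved Mueller-Hinton broth. 150 µL of compound per well was serially diluted […], and 50 µL of test organism was added. Plates were incubated 24 h at 37 °C and optical density was read.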
# Aspergillus niger [8] = assay: Antifungal activity against Aspergillus niger MTCC 1108 assessed as zone of inhibition at 80 uM after 48 hrs by disc diffusion method; type: functional; settings: MTCC 1108, 48 h, read-out: IZ; in short: as §3
# Aspergillus niger [9] = assay: Antifungal activity against Aspergillus niger MTCC 1108 assessed as zone of inhibition at 40 uM after 48 hrs by disc diffusion method; type: functional; in short: as §3
# Aspergillus flavus [10] = assay: Antifungal activity against Aspergillus flavus MTCC 1021 assessed as zone of inhibition at 20 uM after 48 hrs by disc diffusion method; type: functional; in short: as §3
# Salmonella typhi [11] = assay: Antimicrobial activity against Salmonella typhi ATCC 23564 assessed as diameter of inhibition zone at 80 uM after 24 hrs by Kirby -Baur disc diffusion method; type: functional, Salmonella enterica subsp. enterica serovar Typhi; settings: Salmonella enterica, ATCC 23564, 24 h; read-out: DIZ
# Curvularia lunata [12] = assay: Antifungal activity against Curvularia lunata MTCC 581 assessed as zone of inhibition at 20 uM after 48 hrs by disc diffusion method; type: functional; settings: MTCC 581, 48 h, read-out: IZ; in short: as §3
# Trichoderma viride [13] = assay: Antifungal activity against Trichoderma viride MTCC 1107 assessed as zone of inhibition at 40 uM after 48 hrs by disc diffusion method; type: functional; settings: MTCC 1107, 48 h, read-out: IZ; in short: as §3
# Staphylococcus aureus [14] = assay: Antimicrobial activity against Staphylococcus aureus ATCC 11632 assessed as diameter of inhibition zone at 20 uM after 24 hrs by Kirby -Baur disc diffusion method; type: functional; settings: ATCC 11632, 24 h, read-out: DIZ; in short: as §1
# Escherichia coli [15] = assay: Antimicrobial activity against Escherichia coli ATCC 35218 after 24 hrs by broth micro serial dilution method; type: functional; settings: ATCC 35218, 24 h; in short: as §4
# Mus musculus = assay: Antiinflammatory activity in mouse assessed as inhibition of carrageenan-induced increase in paw volume at 200 mg/kg administered 1 hr prior to carrageenan challenge measured after 3 hrs relative to control; type: functional
# In short: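 Mice were fasted 2 h and placed in groups of five. Controls received saline i.p. Phenylbutazone was given at 100 mg/kg i.p., curcumin at 200 mg/kg i.p., and derivatives at 200 mg/kg. After 1 h, 0.1 mL of 1% carrageenan in saline was injected subplantar into the right hind paw. Paw volume was followed by plethysmometer for 3 h, and % inhibition was calculated as (Vc − Vt)/Vc × 100.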
# Curvularia lunata [16] = assay: Antifungal activity against Curvularia lunata MTCC 581 after 48 hrs; type: functional; settings: MTCC 581, 48 h
# Curvularia lunata [17] = assay: Antifungal activity against Curvularia lunata MTCC 581 assessed as zone of inhibition at 40 uM after 48 hrs by disc diffusion method; type: functional; settings: MTCC 581, 48 h, read-out: IZ; in short: as §3
# Escherichia coli [18] = assay: Antimicrobial activity against Escherichia coli ATCC 35218 assessed as diameter of inhibition zone at 40 uM after 24 hrs by Kirby -Baur disc diffusion method; type: functional; settings: ATCC 35218, 24 h, read-out: DIZ; in short: as §1
# HCT-116 = assay: Cytotoxicity against human HCT116 cells after 24 hrs by MTT assay; type: functional, cell-based; in short: as §2
# Aspergillus flavus [19] = assay: Antifungal activity against Aspergillus flavus MTCC 1021 assessed as zone of inhibition at 40 uM after 48 hrs by disc diffusion method; type: functional; in short: as §3
# Bacillus cereus [20] = assay: Antimicrobial activity against Bacillus cereus MTCC 7350 assessed as diameter of inhibition zone at 80 uM after 24 hrs by Kirby -Baur disc diffusion method; type: functional; settings: MTCC 7350, 24 h, read-out: DIZ; in short: as §1
# Aspergillus niger [21] = assay: Antifungal activity against Aspergillus niger MTCC 1108 assessed as zone of inhibition at 20 uM after 48 hrs by disc diffusion method; type: functional; in short: as §3
# Escherichia coli [22] = assay: Antimicrobial activity against Escherichia coli ATCC 35218 assessed as diameter of inhibition zone at 20 uM after 24 hrs by Kirby -Baur disc diffusion method; type: functional; settings: ATCC 35218, 24 h, read-out: DIZ; in short: as §1
# HeLa = assay: Cytotoxicity against human HeLa cells after 24 hrs by MTT assay; type: functional, cell-based; in short: as §2
# Aspergillus flavus [23] = assay: Antifungal activity against Aspergillus flavus MTCC 1021 after 48 hrs; type: functional; settings: MTCC 1021, 48 h
# Pseudomonas aeruginosa [24] = assay: Antimicrobial activity against Pseudomonas aeruginosa ATCC 15499 assessed as diameter of inhibition zone at 80 uM after 24 hrs by Kirby -Baur disc diffusion method; type: functional; settings: ATCC 15499, 24 h, read-out: DIZ; in short: as §1
# Trichoderma viride [25] = assay: Antifungal activity against Trichoderma viride MTCC 1107 assessed as zone of inhibition at 80 uM after 48 hrs by disc diffusion method; type: functional; settings: MTCC 1107, 48 h, read-out: IZ; in short: as §3
# Curvularia lunata [26] = assay: Antifungal activity against Curvularia lunata MTCC 581 assessed as zone of inhibition at 80 uM after 48 hrs by disc diffusion method; type: functional; settings: MTCC 581, 48 h, read-out: IZ; in short: as §3
# Staphylococcus aureus [27] = assay: Antimicrobial activity against Staphylococcus aureus ATCC 11632 after 24 hrs by broth micro serial dilution method; type: functional; settings: ATCC 11632, 24 h; in short: as §4
# Bacillus cereus [28] = assay: Antimicrobial activity against Bacillus cereus MTCC 7350 assessed as diameter of inhibition zone at 20 uM after 24 hrs by Kirby -Baur disc diffusion method; type: functional; settings: MTCC 7350, 24 h, read-out: DIZ; in short: as §1
# Salmonella typhi [29] = assay: Antimicrobial activity against Salmonella typhi ATCC 23564 assessed as diameter of inhibition zone at 20 uM after 24 hrs by Kirby -Baur disc diffusion method; type: functional, Salmonella enterica subsp. enterica serovar Typhi; settings: Salmonella enterica, ATCC 23564, 24 h; read-out: DIZ
# Pseudomonas aeruginosa [30] = assay: Antimicrobial activity against Pseudomonas aeruginosa ATCC 15499 after 24 hrs by broth micro serial dilution method; type: functional; settings: ATCC 15499, 24 h; in short: as §4
# Trichoderma viride [31] = assay: Antifungal activity against Trichoderma viride MTCC 1107 after 48 hrs; type: functional; settings: MTCC 1107, 48 h
# Trichoderma viride [32] = assay: Antifungal activity against Trichoderma viride MTCC 1107 assessed as zone of inhibition at 20 uM after 48 hrs by disc diffusion method; type: functional; settings: MTCC 1107, 48 h, read-out: IZ; in short: as §3
# Staphylococcus aureus [33] = assay: Antimicrobial activity against Staphylococcus aureus ATCC 11632 assessed as diameter of inhibition zone at 80 uM after 24 hrs by Kirby -Baur disc diffusion method; type: functional; settings: ATCC 11632, 24 h, read-out: DIZ; in short: as §1
# HepG2 = assay: Cytotoxicity against human HepG2 cells after 24 hrs by MTT assay; type: functional, cell-based; in short: as §2
# Salmonella typhi [34] = assay: Antimicrobial activity against Salmonella typhi ATCC 23564 assessed as diameter of inhibition zone at 40 uM after 24 hrs by Kirby -Baur disc diffusion method; type: functional, Salmonella enterica subsp. enterica serovar Typhi; settings: Salmonella enterica, ATCC 23564, 24 h; read-out: DIZ
# Aspergillus niger [35] = assay: Antifungal activity against Aspergillus niger MTCC 1108 after 48 hrs; type: functional; settings: MTCC 1108, 48 h
# Escherichia coli [36] = assay: Antimicrobial activity against Escherichia coli ATCC 35218 assessed as diameter of inhibition zone at 80 uM after 24 hrs by Kirby -Baur disc diffusion method; type: functional; settings: ATCC 35218, 24 h, read-out: DIZ; in short: as §1
structure (smiles),measurement,setting,value
COc1cc(/C=C/C(CC(/C=C/c2ccc(O)c(OC)c2)=N/c2ccc(S(=O)(=O)Nc3cc(C)on3)cc2)=N\c2ccc(S(=O)(=O)Nc3cc(C)on3)cc2)ccc1O,zone of inhibition at 40 µM,Staphylococcus aureus [1],21 mm
same,IC50,QG-56,100 µM
same,zone of inhibition at 80 µM,Aspergillus flavus [2],9 mm
same,MIC,Salmonella typhi [3],40 µM
same,zone of inhibition at 40 µM,Pseudomonas aeruginosa [4],21 mm
same,zone of inhibition at 40 µM,Bacillus cereus [5],16 mm
same,zone of inhibition at 20 µM,Pseudomonas aeruginosa [6],16 mm
same,MIC,Bacillus cereus [7],40 µM
same,zone of inhibition at 80 µM,Aspergillus niger [8],10 mm
same,inhibition zone (IZ),Aspergillus niger [9],inactive
same,inhibition zone (IZ),Aspergillus flavus [10],inactive
same,zone of inhibition at 80 µM,Salmonella typhi [11],29 mm
same,zone of inhibition at 20 µM,Curvularia lunata [12],9 mm
same,zone of inhibition at 40 µM,Trichoderma viride [13],11 mm
same,zone of inhibition at 20 µM,Staphylococcus aureus [14],17 mm
same,MIC,Escherichia coli [15],20 µM
same,inhibition in vivo at 200 mg/kg,Mus musculus,8%
same,MIC,Curvularia lunata [16],40 µM
same,zone of inhibition at 40 µM,Curvularia lunata [17],10 mm
same,zone of inhibition at 40 µM,Escherichia coli [18],21 mm
same,IC50,HCT-116,100 µM
same,inhibition zone (IZ),Aspergillus flavus [19],inactive
same,zone of inhibition at 80 µM,Bacillus cereus [20],21 mm
same,inhibition zone (IZ),Aspergillus niger [21],inactive
same,zone of inhibition at 20 µM,Escherichia coli [22],18 mm
same,IC50,HeLa,100 µM
same,MIC,Aspergillus flavus [23],> 80 µM
same,zone of inhibition at 80 µM,Pseudomonas aeruginosa [24],26 mm
same,zone of inhibition at 80 µM,Trichoderma viride [25],13 mm
same,zone of inhibition at 80 µM,Curvularia lunata [26],11 mm
same,MIC,Staphylococcus aureus [27],40 µM
same,zone of inhibition at 20 µM,Bacillus cereus [28],11 mm
same,zone of inhibition at 20 µM,Salmonella typhi [29],18 mm
same,MIC,Pseudomonas aeruginosa [30],40 µM
same,MIC,Trichoderma viride [31],40 µM
same,zone of inhibition at 20 µM,Trichoderma viride [32],9 mm
same,zone of inhibition at 80 µM,Staphylococcus aureus [33],24 mm
same,IC50,HepG2,100 µM
same,zone of inhibition at 40 µM,Salmonella typhi [34],26 mm
same,MIC,Aspergillus niger [35],> 80 µM
same,zone of inhibition at 80 µM,Escherichia coli [36],23 mm
